From ChEMBL document CHEMBL3864154, “Discovery and preliminary structure-activity relationship of 1H-indazoles with promising indoleamine-2,3-dioxygenase 1 (IDO1) inhibition properties” (Bioorg Med Chem, 2016)

Experiments:
[1] = biological target: T1, Indoleamine 2,3-dioxygenase 1 (Homo sapiens, UniProt P14902); assay: Inhibition of recombinant human N-terminus IDO1 expressed in Escherichia coli assessed as N-formylkynurenine formation at 100 uM using L-tryptophan as substrate measured after 180 mins by UV absorbance based assay
Outline: (§1)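 Human N-terminal IDO1 expressed in E. coli, Ni affinity-purified; 40 nmol/L enzyme with 900 μmol/L tryptophan plus coupled reaction components in IDO1 assay buffer, 0.5% DMSO final, room temperature, 180 min. N-formylkynurenine read by UV absorbance at 321 nm. Blank lacks enzyme; positive control lacks inhibitor.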
Target sequence in this assay (P14902 whole entry, looked up): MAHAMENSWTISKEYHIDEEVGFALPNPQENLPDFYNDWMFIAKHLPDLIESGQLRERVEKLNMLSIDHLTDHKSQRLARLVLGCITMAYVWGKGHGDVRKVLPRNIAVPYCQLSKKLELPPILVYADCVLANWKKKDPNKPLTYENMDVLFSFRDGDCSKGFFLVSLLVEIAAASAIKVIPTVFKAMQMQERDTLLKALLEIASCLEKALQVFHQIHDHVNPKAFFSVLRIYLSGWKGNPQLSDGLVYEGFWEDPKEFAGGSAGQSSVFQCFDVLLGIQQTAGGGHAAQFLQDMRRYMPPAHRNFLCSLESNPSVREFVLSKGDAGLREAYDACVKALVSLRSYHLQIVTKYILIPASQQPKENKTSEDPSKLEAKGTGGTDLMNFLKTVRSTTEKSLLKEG

[2] = biological target: T1, Indoleamine 2,3-dioxygenase 1; assay: Inhibition of recombinant human N-terminus IDO1 expressed in Escherichia coli assessed as N-formylkynurenine formation at 10 uM using L-tryptophan as substrate measured after 180 mins by UV absorbance based assay; outline: as §1
Target sequence in this assay (P14902 whole entry, looked up): as above

[3] = biological target: T1, Indoleamine 2,3-dioxygenase 1; assay: Inhibition of recombinant human N-terminus IDO1 expressed in Escherichia coli assessed as N-formylkynurenine formation at 1 uM using L-tryptophan as substrate measured after 180 mins by UV absorbance based assay
Target sequence in this assay (P14902 whole entry, looked up): as above

[4] = biological target: T1, Indoleamine 2,3-dioxygenase 1; assay: Inhibition of recombinant human N-terminus IDO1 expressed in Escherichia coli assessed as residual activity at -7.8 log[compound]/M using L-tryptophan as substrate measured after 180 mins by UV absorbance based assay relative to control
Outline: (§2)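 E. coli-expressed, Ni affinity-purified human N-terminal IDO1 at 40 nmol/L with 900 μmol/L tryptophan, coupled reaction components, 0.5% DMSO final, room temperature, 180 min; N-formylkynurenine read at 321 nm. Duplicates per concentration; % activity relative to no-inhibitor control, fitted by sigmoidal dose-response nonlinear regression; IC50 at half-maximal activity.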
Target sequence in this assay (P14902 whole entry, looked up): as above

[5] = biological target: T1, Indoleamine 2,3-dioxygenase 1; assay: Inhibition of recombinant human N-terminus IDO1 expressed in Escherichia coli assessed as residual activity at -5.4 log[compound]/M using L-tryptophan as substrate measured after 180 mins by UV absorbance based assay relative to control; outline: as §2
Target sequence in this assay (P14902 whole entry, looked up): as above

[6] = biological target: T1, Indoleamine 2,3-dioxygenase 1; assay: Inhibition of recombinant human N-terminus IDO1 expressed in Escherichia coli assessed as residual activity at -6.9 log[compound]/M using L-tryptophan as substrate measured after 180 mins by UV absorbance based assay relative to control; outline: as §2
Target sequence in this assay (P14902 whole entry, looked up): as above

[7] = biological target: T1, Indoleamine 2,3-dioxygenase 1; assay: Inhibition of recombinant human N-terminus IDO1 expressed in Escherichia coli assessed as residual activity at -7.3 log[compound]/M using L-tryptophan as substrate measured after 180 mins by UV absorbance based assay relative to control; outline: as §2
[8] = biological target: T1, Indoleamine 2,3-dioxygenase 1; assay: Inhibition of recombinant human N-terminus IDO1 expressed in Escherichia coli assessed as residual activity at -6.4 log[compound]/M using L-tryptophan as substrate measured after 180 mins by UV absorbance based assay relative to control; outline: as §2
[9] = biological target: T1, Indoleamine 2,3-dioxygenase 1; assay: Inhibition of recombinant human N-terminus IDO1 expressed in Escherichia coli assessed as N-formylkynurenine formation using L-tryptophan as substrate measured after 180 mins by UV absorbance based assay; outline: as §2
Target sequence in this assay (P14902 whole entry): as the sequence (P14902 whole entry, looked up) above

[10] = biological target: T1, Indoleamine 2,3-dioxygenase 1; assay: Inhibition of recombinant human N-terminus IDO1 expressed in Escherichia coli assessed as residual activity at -4.5 log[compound]/M using L-tryptophan as substrate measured after 180 mins by UV absorbance based assay relative to control; outline: as §2
[11] = biological target: T1, Indoleamine 2,3-dioxygenase 1; assay: Inhibition of recombinant human N-terminus IDO1 expressed in Escherichia coli assessed as residual activity at -8.3 log[compound]/M using L-tryptophan as substrate measured after 180 mins by UV absorbance based assay relative to control; outline: as §2
[12] = biological target: T1, Indoleamine 2,3-dioxygenase 1; assay: Inhibition of recombinant human N-terminus IDO1 expressed in Escherichia coli assessed as residual activity at -8.8 log[compound]/M using L-tryptophan as substrate measured after 180 mins by UV absorbance based assay relative to control; outline: as §2
[13] = biological target: T1, Indoleamine 2,3-dioxygenase 1; assay: Inhibition of recombinant human N-terminus IDO1 expressed in Escherichia coli assessed as residual activity at -5 log[compound]/M using L-tryptophan as substrate measured after 180 mins by UV absorbance based assay relative to control; outline: as §2
[14] = biological target: T1, Indoleamine 2,3-dioxygenase 1; assay: Inhibition of recombinant human N-terminus IDO1 expressed in Escherichia coli assessed as residual activity at -5.9 log[compound]/M using L-tryptophan as substrate measured after 180 mins by UV absorbance based assay relative to control; outline: as §2

Structure (SMILES) | inhibition [1] | inhibition [2] | inhibition [3] | other results
Brc1cc(NCc2ccccc2)c2cn[nH]c2c1 | 100% | 37% | – | –
O=C(O)Cc1ccc(CNc2cc(Br)cc3[nH]ncc23)cc1 | 79% | 27% | – | –
NS(=O)(=O)NCCNc1nonc1/C(=N/O)Nc1ccc(F)c(Br)c1 | – | 100% | – | –
O=C(O)c1ccc(CNc2ncnc3[nH]ncc23)cc1 | 9% | 3% | 3% | –
Cc1ccc(CNc2cc(Br)cc3[nH]ncc23)cc1 | 84% | 20% | – | –
O=C(CNc1cc(Br)cc2[nH]ncc12)NC1CCOCC1 | 34% | 8% | 4% | –
O=C(CNc1cc(Br)cc2[nH]ncc12)Nc1ccc(C(=O)O)cc1 | 37% | 12% | 3% | –
Clc1ccc(CNc2cc(Br)cc3[nH]ncc23)cc1 | 100% | 42% | – | –
Oc1ccc(CNc2cc(Br)cc3[nH]ncc23)cc1 | 100% | 70% | – | Activity [4]: 91%; Activity [5]: 51%; Activity [6]: 87%; Activity [7]: 88%; Activity [8]: 82%; IC50 [9]: 5.3 µM; Activity [10]: 9%; Activity [11]: 91%; Activity [12]: 92%; Activity [13]: 26%; Activity [14]: 71%
Oc1ccccc1CNc1cc(Br)cc2[nH]ncc12 | 100% | 41% | – | –
O=C(O)c1ccc(CNc2cccc3[nH]ncc23)cc1 | 24% | 1% | – | –
Cc1nc(NCc2cccc(C(=O)O)c2)c2cn[nH]c2n1 | 32% | 5% | 3% | –
Cc1nc(NCc2ccc(C(=O)O)cc2)c2cn[nH]c2n1 | 37% | 5% | 3% | –

Now from value to compound, other results behind:

inhibition [1] | inhibition [2] | inhibition [3] | Structure (SMILES) | other results
7% | 2% | 2% | O=C(O)c1cccc(CNc2ncnc3[nH]ncc23)c1 | –
69% | 18% | – | O=C(O)c1ccc(COc2cc(Br)cc3[nH]ncc23)cc1 | –
91 to 94% | 49 to 58% | 19% | O=C(O)c1ccc(CNc2cc(Br)cc3[nH]ncc23)cc1 | –
40% | 7% | – | O=C(O)c1cccc(COc2cc(Br)cc3[nH]ncc23)c1 | –
68% | 19% | – | O=C(O)c1ccc(C(CO)Nc2cc(Br)cc3[nH]ncc23)cc1 (centres undefined) | –
88% | 38% | – | O=C(O)c1cc(CNc2cc(Br)cc3[nH]ncc23)ccc1O | –
73% | 31% | – | O=C(O)c1ccc(C(O)CNc2cc(Br)cc3[nH]ncc23)cc1 (centres undefined) | –
74% | 21% | – | O=C(O)c1cccc(CNc2cc(Br)cc3[nH]ncc23)c1 | –
